Experimental data published in PubChem BioAssay AID652205 (Vanderbilt Specialized Chemistry Center, 2013).
The source made the active and inactive calls. The rule behind the calls is not given here.

Target: Metabotropic glutamate receptor 6 (Homo sapiens) (UniProt O15303)
Assay: human mGlu6 allosteric modulation, selectivity assay for mGlu5 silent allosteric modulator project, cell-based, HEK293A, Galpha15, calcium mobilization (AID 652205)
Conditions: HEK293A hmGlu6+Galpha15, Fluo4 calcium mobilization, glutamate CRC; at 10 µM
In short: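 Buffer or medium – HBSS with 2.5 mM probenecid and 20 mM HEPES, pH 7.4 · Test system – human mGlu6 plus Galpha15 in HEK293 cells · Dosing – single test compound dose of 10 µM, 1% DMSO · Times – dye loading 60 min, 37 °C, compound at 20 s · Technique – Fluo-4 calcium mobilization fluorescence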

Metabotropic glutamate receptor 6 (Homo sapiens), sequence (O15303 whole entry, looked up): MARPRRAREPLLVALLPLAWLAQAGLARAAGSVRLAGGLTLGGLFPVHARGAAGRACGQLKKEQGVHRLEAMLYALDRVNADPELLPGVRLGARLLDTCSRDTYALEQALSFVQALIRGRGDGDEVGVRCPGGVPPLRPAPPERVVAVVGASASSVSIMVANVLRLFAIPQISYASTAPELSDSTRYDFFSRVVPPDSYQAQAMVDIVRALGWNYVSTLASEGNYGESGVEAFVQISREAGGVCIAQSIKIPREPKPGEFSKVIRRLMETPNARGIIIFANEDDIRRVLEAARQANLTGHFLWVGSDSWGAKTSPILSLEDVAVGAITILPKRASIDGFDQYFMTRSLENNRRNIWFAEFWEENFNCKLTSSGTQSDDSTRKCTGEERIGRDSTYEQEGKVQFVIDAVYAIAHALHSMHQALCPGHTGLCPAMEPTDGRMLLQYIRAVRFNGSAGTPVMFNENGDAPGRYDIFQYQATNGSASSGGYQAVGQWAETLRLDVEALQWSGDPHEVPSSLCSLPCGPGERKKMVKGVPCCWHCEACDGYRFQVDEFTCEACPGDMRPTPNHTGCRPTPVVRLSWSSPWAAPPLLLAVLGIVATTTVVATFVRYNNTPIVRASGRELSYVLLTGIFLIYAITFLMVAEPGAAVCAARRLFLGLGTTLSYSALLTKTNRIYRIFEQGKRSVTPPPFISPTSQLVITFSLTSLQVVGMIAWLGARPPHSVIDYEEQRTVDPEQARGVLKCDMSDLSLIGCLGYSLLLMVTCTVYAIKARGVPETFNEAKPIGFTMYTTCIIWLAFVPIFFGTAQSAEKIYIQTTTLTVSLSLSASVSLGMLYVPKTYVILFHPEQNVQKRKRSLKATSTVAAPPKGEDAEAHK

glutamate EC50 fold shift: 0.859 (inactive)
Structure (SMILES): O=C(c1ccc(C#Cc2cccc(F)c2)cn1)N1CC2CC2C1 (stereo unspecified)
